Data from ChEMBL document CHEMBL1136274 (Bioorg Med Chem Lett, 2003).

What was measured:
[1] = target: T1, Sphingosine 1-phosphate receptor 1 (Homo sapiens, UniProt P21453); test: In vitro binding affinity towards human Sphingosine 1-phosphate receptor 1 expressed in HEK293T cells using [gamma-35S]-GTP as radioligand; format: cell-based, HEK-293T
[2] = target: Sphingosine 1-phosphate receptor 5 (Homo sapiens, UniProt Q9H228); test: In vitro binding affinity towards human Sphingosine 1-phosphate receptor 5 expressed in HEK293T cells using [gamma-35S]-GTP as radioligand; format: cell-based, HEK-293T
[3] = target: T2, Sphingosine 1-phosphate receptor 2 (Homo sapiens, UniProt O95136); test: In vitro binding affinity towards human Sphingosine 1-phosphate receptor 2 expressed in HEK293T cells using [gamma-35S]-GTP as radioligand; Not active; format: cell-based; conditions: hek-293t
[4] = target: T3, Sphingosine 1-phosphate receptor 4 (Homo sapiens, UniProt O95977); test: In vitro binding affinity towards human Sphingosine 1-phosphate receptor 4 expressed in HEK293T cells using [gamma-35S]-GTP as radioligand; format: cell-based, HEK-293T
T3 sequence (O95977 whole entry): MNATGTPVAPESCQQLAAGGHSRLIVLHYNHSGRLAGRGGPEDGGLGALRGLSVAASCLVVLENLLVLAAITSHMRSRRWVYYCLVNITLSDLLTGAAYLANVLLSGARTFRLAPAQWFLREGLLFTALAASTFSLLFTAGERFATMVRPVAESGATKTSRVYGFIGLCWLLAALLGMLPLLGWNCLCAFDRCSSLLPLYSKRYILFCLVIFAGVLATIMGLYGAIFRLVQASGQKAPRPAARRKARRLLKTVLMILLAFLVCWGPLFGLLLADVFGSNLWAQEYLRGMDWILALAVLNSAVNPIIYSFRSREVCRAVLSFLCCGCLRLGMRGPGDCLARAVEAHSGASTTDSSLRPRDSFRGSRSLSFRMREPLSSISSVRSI

[5] = target: T4, Sphingosine 1-phosphate receptor 3 (Homo sapiens, UniProt Q99500); test: In vitro binding affinity towards human Sphingosine 1-phosphate receptor 3 expressed in HEK293T cells using [gamma-35S]-GTP as radioligand; Not active; format: cell-based; conditions: hek-293t
[6] = target: T4, Sphingosine 1-phosphate receptor 3; test: In vitro binding affinity towards human Sphingosine 1-phosphate receptor 3 expressed in HEK293T cells using [gamma-35S]-GTP as radioligand; format: cell-based, HEK-293T
[7] = target: T2, Sphingosine 1-phosphate receptor 2; test: In vitro binding affinity towards human Sphingosine 1-phosphate receptor 2 expressed in HEK293T cells using [gamma-35S]-GTP as radioligand; format: cell-based, HEK-293T
[8] = target: T4, Sphingosine 1-phosphate receptor 3; test: In vitro binding affinity towards human S1P3 receptor expressed in HEK293T cells using [gamma-35S]-GTP as radioligand; format: cell-based, HEK-293T
[9] = target: T4, Sphingosine 1-phosphate receptor 3; test: In vitro binding affinity towards human Sphingosine 1-phosphate receptor 3 expressed in HEK293T cells using [gamma-35S]-GTP as radioligand (Experiment 2); format: cell-based, HEK-293T
Summary of the method: (§1)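 Membranes were incubated with test lipid in pH 7.5 buffer (HEPES 50 mM, NaCl 100 mM, MgCl2 5 mM) containing saponin, GDP and 0.1 nM [γ-35S]GTP for 30 min at 30 °C. Bound label was separated by GF/C filtration and counted by scintillation. EC50 is the mean of three experiments.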

[10] = target: T1, Sphingosine 1-phosphate receptor 1; test: In vitro binding affinity towards human Sphingosine 1-phosphate receptor 1 expressed in HEK293T cells using [gamma-35S]-GTP as radioligand. (Experiment 2); format: cell-based, HEK-293T; summary of the method: as §1
[11] = target: T3, Sphingosine 1-phosphate receptor 4; test: In vitro binding affinity towards human Sphingosine 1-phosphate receptor 4 expressed in HEK293T cells using [gamma-35S]-GTP as radioligand (Experiment 2); format: cell-based, HEK-293T; summary of the method: as §1

Sphingosine 1-phosphate receptor 5, sequence (Q9H228 whole entry): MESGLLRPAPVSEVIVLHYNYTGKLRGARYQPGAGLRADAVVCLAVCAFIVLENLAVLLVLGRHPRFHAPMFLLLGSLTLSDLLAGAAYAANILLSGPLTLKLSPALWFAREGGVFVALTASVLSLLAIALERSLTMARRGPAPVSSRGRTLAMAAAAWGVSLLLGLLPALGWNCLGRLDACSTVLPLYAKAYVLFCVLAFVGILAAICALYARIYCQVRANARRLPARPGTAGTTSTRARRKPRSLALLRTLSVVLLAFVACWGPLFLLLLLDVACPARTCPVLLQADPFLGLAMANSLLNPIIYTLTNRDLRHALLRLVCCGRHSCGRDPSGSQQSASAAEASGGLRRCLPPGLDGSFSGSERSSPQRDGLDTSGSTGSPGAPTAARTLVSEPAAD
T2 sequence (O95136 whole entry): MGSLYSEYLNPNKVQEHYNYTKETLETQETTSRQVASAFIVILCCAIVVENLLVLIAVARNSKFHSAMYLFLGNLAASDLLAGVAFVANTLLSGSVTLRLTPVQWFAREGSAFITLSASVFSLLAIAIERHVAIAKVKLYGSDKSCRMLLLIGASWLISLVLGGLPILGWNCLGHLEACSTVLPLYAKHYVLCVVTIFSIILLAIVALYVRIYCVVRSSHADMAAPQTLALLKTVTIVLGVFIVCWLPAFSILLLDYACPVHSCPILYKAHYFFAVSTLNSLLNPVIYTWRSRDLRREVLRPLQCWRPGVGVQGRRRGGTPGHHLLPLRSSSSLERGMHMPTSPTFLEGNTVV
T4 sequence (Q99500 whole entry): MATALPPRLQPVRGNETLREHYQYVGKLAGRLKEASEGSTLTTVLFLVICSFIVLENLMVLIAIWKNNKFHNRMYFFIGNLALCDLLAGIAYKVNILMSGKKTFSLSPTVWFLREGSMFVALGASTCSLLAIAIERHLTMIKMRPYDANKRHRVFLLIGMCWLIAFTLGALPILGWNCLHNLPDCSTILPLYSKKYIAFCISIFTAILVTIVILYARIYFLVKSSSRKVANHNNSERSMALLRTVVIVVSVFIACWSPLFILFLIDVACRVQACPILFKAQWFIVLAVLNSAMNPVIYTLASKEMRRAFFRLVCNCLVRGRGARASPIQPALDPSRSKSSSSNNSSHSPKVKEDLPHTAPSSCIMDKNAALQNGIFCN
T1 sequence (P21453 whole entry): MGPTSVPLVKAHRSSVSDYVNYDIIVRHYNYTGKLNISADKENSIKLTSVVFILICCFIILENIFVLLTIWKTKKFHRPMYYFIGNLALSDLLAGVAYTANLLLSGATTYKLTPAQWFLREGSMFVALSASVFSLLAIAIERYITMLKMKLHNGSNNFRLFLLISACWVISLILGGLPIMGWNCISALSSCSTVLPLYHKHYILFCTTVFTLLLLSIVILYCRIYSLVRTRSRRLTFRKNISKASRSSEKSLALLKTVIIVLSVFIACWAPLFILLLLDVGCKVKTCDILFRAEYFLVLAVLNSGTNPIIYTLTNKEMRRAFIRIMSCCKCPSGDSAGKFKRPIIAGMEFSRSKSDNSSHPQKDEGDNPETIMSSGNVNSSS

SMILES	EC50 [1] [nM]	EC50 [2] [nM]	EC50 [3]	EC50 [4] [nM]	EC50 [6] [nM]	also measured
CCCCCCc1ccc(NC(=O)[C@H](N)COP(=O)(O)O)cc1.O=C(O)C(F)(F)F	260	43	Not Active	880	–	EC50 [5]: Not Active
CCCCCCCCCCCCc1ccc(NC(=O)[C@H](N)COP(=O)(O)O)cc1.O=C(O)C(F)(F)F	130	160	Not Active	1400	740	–
CCCCCCCCCCCCCCCCNC(=O)[C@@H](N)COP(=O)(O)O	–	–	–	–	–	EC50 [7]: > 5000 nM
CCCCCCCCc1ccc(NC(=O)[C@H](N)COP(=O)(O)O)cc1.O=C(O)C(F)(F)F	58	–	Not Active	–	450	–
CCCCCCCCCCc1ccc(NC(=O)[C@H](N)COP(=O)(O)O)cc1.O=C(O)C(F)(F)F	8.6	41	Not Active	450	89	–
CCCCCCCCc1ccc(NC(=O)[C@@H](N)COP(=O)(O)O)cc1.O=C(O)C(F)(F)F	82	–	Not Active	–	–	EC50 [8]: 1500 nM
CCCCCCCCCCCCCCNC(=O)[C@@H](N)COP(=O)(O)O	397	1610	–	–	862	EC50 [7]: 2680 nM
CCCCCCCCCCCCCCNC(=O)[C@H](N)COP(=O)(O)O	–	> 5000	–	–	–	–
CCCCCCc1ccc(NC(=O)[C@@H](N)COP(=O)(O)O)cc1.O=C(O)C(F)(F)F	550	55	Not Active	1500	–	EC50 [5]: Not Active
CCCCCCCCCCCCC/C=C/[C@@H](O)[C@@H](N)COP(=O)(O)O	–	–	–	–	–	EC50 [9]: 8.7 nM; EC50 [10]: 4.5 nM; EC50 [11]: 270 nM
